2 compounds from ChEMBL document CHEMBL2034930, “Alkylidene branched lupane derivatives: synthesis and antitumor activity” (Eur J Med Chem, 2012) can be followed below.

The subject of one data set is MCF7. Kind of data set: Cytotoxicity against human MCF7 cells after 96 hrs by SRB assay. In kind it is functional, cell-based. The note with it: Homo sapiens, MCF7, 96 h; read-out: IC50. Summed up:
(§1)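 Cells exposed to test compounds for 96 h, then viable cells measured by sulforhodamine B staining as a percentage of untreated controls. IC50 read from dose-response curves, averaged over at least three independent experiments. Compounds tested free and also encapsulated in soybean-lecithin liposomes extruded through a 100 nm polycarbonate membrane (hydrodynamic diameter 70-120 nm, Z-average 105 nm, encapsulation >96% by HPLC).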

Data set [1] deals with SW480. Nature of the data set: Induction of apoptosis in human SW480 cells assessed as DNA laddering at IC90 concentration after 24 hrs.
In the next data set the test system is SW-1736. Nature of the data set: Cytotoxicity against human SW1736 cells after 96 hrs by SRB assay. Type of data set: functional, cell-based. The note with it: Homo sapiens, SW-1736, 96 h; read-out: IC50. An outline of the steps:
as §1

The test system of another data set is HCT-8. Kind of data set: Cytotoxicity against human HCT8 cells after 96 hrs by SRB assay. The note with it: Homo sapiens, HCT-8, 96 h; read-out: IC50. Type of data set: functional, cell-based. Summed up:
as §1

The next data set deals with FaDu. Nature of the data set: Cytotoxicity against human FADU cells after 96 hrs by SRB assay. Type of data set: functional, cell-based. The note with it: Homo sapiens, FaDu, 96 h; read-out: IC50. Summed up: as §1
A short description of data set [2]: Cytotoxicity against human A253 cells after 96 hrs by SRB assay. In kind it is functional, cell-based. The note with it: Homo sapiens, A253, 96 h; read-out: IC50. An outline of the steps:
as §1

The next data set relates to A2780. Kind of data set: Cytotoxicity against human A2780 cells after 96 hrs by SRB assay. Type of data set: functional, cell-based. The note with it: Homo sapiens, A2780, 96 h; read-out: IC50. An outline of the steps: as §1
The next data set concerns DLD-1. Nature of the data set: Cytotoxicity against human DLD1 cells after 96 hrs by SRB assay. Type of data set: functional, cell-based. Particulars: Homo sapiens, DLD-1, 96 h; read-out: IC50. An outline of the steps: as §1
A short description of data set [3]: Cytotoxicity against human Lipo cells after 96 hrs by SRB assay. Type of data set: functional, cell-based. The note with it: Homo sapiens, Lipo, 96 h; read-out: IC50. An outline of the steps:
as §1

Data set [4] in a line: Solubility of the compound in water. Type of data set: physicochemical. The note with it: buffer.
For data set [5], the system named is A549. Nature of the data set: Cytotoxicity against human A549 cells after 96 hrs by SRB assay. In kind it is functional, cell-based. Particulars: Homo sapiens, A549, 96 h; read-out: IC50. Summed up: as §1
In data set [6] the test system is SW480. Kind of data set: Cytotoxicity against human SW480 cells after 96 hrs by SRB assay. Type of data set: functional, cell-based. Particulars: Homo sapiens, SW480, 96 h; read-out: IC50. An outline of the steps:
as §1

The next data set deals with HT-29. Nature of the data set: Cytotoxicity against human HT-29 cells after 96 hrs by SRB assay. In kind it is functional, cell-based. The note with it: Homo sapiens, HT-29, 96 h; read-out: IC50. An outline of the steps:
as §1

Data set [7] concerns A549. Kind of data set: Induction of apoptosis in human A549 cells at 0.8 uM by acridine orange/ethidium bromide staining. In kind it is functional, cell-based.
The test system of another data set is HCT-116. Nature of the data set: Cytotoxicity against human HCT116 cells after 96 hrs by SRB assay. Type of data set: functional, cell-based. The note with it: Homo sapiens, HCT-116, 96 h; read-out: IC50. Summed up: as §1
The subject of another data set is A-431. Nature of the data set: Cytotoxicity against human A431 cells after 96 hrs by SRB assay. In kind it is functional, cell-based. The note with it: Homo sapiens, A-431, 96 h; read-out: IC50. An outline of the steps:
as §1

The subject of another data set is NIH3T3. Kind of data set: Cytotoxicity against mouse NIH/3T3 cells after 96 hrs by SRB assay. In kind it is cell-based. Particulars: NIH3T3, 96 h. An outline of the steps:
as §1

A further data set concerns 8505C. Nature of the data set: Cytotoxicity against human 8505C cells after 96 hrs by SRB assay. Type of data set: functional, cell-based. Particulars: Homo sapiens, 8505C, 96 h; read-out: IC50. Summed up: as §1
A short description of data set [8]: Cytotoxicity against human 518A2 cells after 96 hrs by SRB assay. The note with it: Homo sapiens, 518A2, 96 h; read-out: IC50. Type of data set: functional, cell-based. An outline of the steps:
as §1

A short description of data set [9]: Chemical stability of the compound. In kind it is physicochemical.

Activity calls are given as the source filed them. No cut-off for these calls is given here.

As to `C=C1C[C@]2(C)[C@H]3CC[C@@H]4[C@H]5[C@H](C(=C)C)CC[C@]5(C(=O)O)CC[C@@]4(C)[C@]3(C)CC[C@H]2C(C)(C)C1=O`, the IC50 in the data set on MCF7 amounted to 300 nM; in the data set on SW-1736, 400 nM; in the data set with HCT-8, 200 nM; with FaDu it was 500 nM; in [2], 400 nM; with A2780, 600 nM. In addition, the 50% inhibitory concentration (IC50) was determined as 400 nM with DLD-1; 600 nM in data set [3]; 600 nM in the data set on A549 [5]; 400 nM in the data set with SW480 [6]; 400 nM in the data set on HT-29; 200 nM in the data set with HCT-116. Also, the half-inhibitory concentration (IC50) with A-431 came to 200 nM; with NIH3T3, 800 nM; with 8505C it was 600 nM; in data set [8], 500 nM. The outcome with SW480 [1] and in the data set on A549 [7] was Active. Further, the solubility result in data set [4] was “Insoluble”.

Turning to `C=C(C)[C@@H]1CC[C@]2(C(=O)OC)CC[C@]3(C)[C@H](CC[C@@H]4[C@@]5(C)C[C@@H](CN(C)C)C(=O)C(C)(C)[C@@H]5CC[C@]43C)[C@@H]12`, the Stability result in data set [9] is on record as “Unstable”. For the same compound, the solubility result in data set [4] is on record as “Insoluble”.
